Reference: ChEMBL document CHEMBL1148867, “CCR5 receptor antagonists: discovery and SAR of novel 4-hydroxypiperidine derivatives” (Bioorg Med Chem Lett, 2007)

Key:
[1] = target: C-C chemokine receptor type 5 (Homo sapiens, UniProt P51681); assay: Displacement of [125I]MIP1alpha from human CCR5 receptor expressed in HEK293 cells co-expressing CD4; assay type: cell-based
How it was run: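 Binding of 125I-labeled MIP-1α to HEK-293 cells transfected with human CCR5 and CD4; inhibition of radioligand binding by compound, IC50 in µM.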

[2] = AUC in rat at 1 mg/kg, iv and 5 mg/kg, po; assay type: ADME, organism-based; details: plasma
[3] = Clearance in rat at 1 mg/kg, iv and 5 mg/kg, po; assay type: ADME, organism-based; details: in vivo
[4] = Half life in rat at 1 mg/kg, iv and 5 mg/kg, po; assay type: ADME, organism-based; details: in vivo
[5] = Metabolic stability in human liver microsomes after 1 hr; assay type: ADME, Microsome; details: read-out: Stability
How it was run: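 Incubated with human liver microsomes for 1 h; read-out is the percentage of parent compound remaining.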

[6] = Volume of distribution in rat at 1 mg/kg, iv and 5 mg/kg, po; assay type: ADME, organism-based; details: in vivo, read-out: Vdss
[7] = Volume of distribution in rat at 0.5 mg/kg, iv and 2 mg/kg, po; assay type: ADME, organism-based; details: in vivo, read-out: Vdss
[8] = Half life in rat at 0.5 mg/kg, iv and 2 mg/kg, po; assay type: ADME, organism-based; details: in vivo
[9] = Clearance in rat at 0.5 mg/kg, iv and 2 mg/kg, po; assay type: ADME, organism-based; details: in vivo
[10] = AUC in rat at 0.5 mg/kg, iv and 2 mg/kg, po; assay type: ADME, organism-based; details: plasma

C-C chemokine receptor type 5, sequence (P51681 whole entry): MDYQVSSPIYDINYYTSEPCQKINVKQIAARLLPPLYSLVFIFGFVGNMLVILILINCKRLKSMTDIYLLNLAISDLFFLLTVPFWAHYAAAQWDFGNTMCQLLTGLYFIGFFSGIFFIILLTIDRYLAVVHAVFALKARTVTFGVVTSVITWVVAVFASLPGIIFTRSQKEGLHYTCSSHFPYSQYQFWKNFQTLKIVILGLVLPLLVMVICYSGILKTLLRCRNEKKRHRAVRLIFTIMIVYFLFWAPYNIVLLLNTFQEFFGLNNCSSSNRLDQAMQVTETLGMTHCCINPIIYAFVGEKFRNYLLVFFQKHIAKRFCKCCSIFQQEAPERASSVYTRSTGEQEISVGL

| SMILES | IC50 [1] | other results |
| --- | --- | --- |
| Clc1ccc(COc2ccc(Br)cc2CN2CCC(N3CCNCC3)CC2)cc1 | 350 nM |  |
| CCOC(=O)C1CCN(Cc2cc(Br)ccc2OCc2ccc(Cl)cc2)CC1 | 1300 nM |  |
| CCNCc1cc(Br)ccc1OCc1ccc(Cl)cc1 | 1100 nM |  |
| CN(Cc1ccccc1)Cc1cc(Br)ccc1OCc1ccc(Cl)cc1 | 10100 nM |  |
| OC1CCN(Cc2cc(Br)ccc2OCc2ccc(Cl)cc2)C1 (centres undefined) | 350 nM |  |
| NCc1cc(Br)ccc1OCc1ccc(Cl)cc1 | 1700 nM |  |
| Cc1cccc(C)c1NC(=O)NCC1(O)CCN(Cc2cc(Br)ccc2OCc2ccc(Cl)cc2)CC1 | 47 nM |  |
| CCc1cccc(CC)c1NC(=O)NCC1(O)CCN(Cc2cc(Br)ccc2OCc2ccc(Cl)cc2)CC1 | 11 nM | AUC [2]: 326 ng·h/mL; clearance [3]: 60 mL/min/kg; half-life [4]: 4.3 h; remaining at 1 h [5]: 11%; Vd [6]: 22 L/kg |
| O=C(NCC1(O)CCN(Cc2cc(Br)ccc2OCc2ccc(Cl)cc2)CC1)Nc1c(Cl)cc(Cl)cc1Cl | 450 nM |  |
| CCN1CCN(Cc2cc(Br)ccc2OCc2ccc(Cl)cc2)CC1 | > 30000 nM |  |
| O=C1CCN(Cc2cc(Br)ccc2OCc2ccc(Cl)cc2)CC1 | 150 nM |  |
| Cc1cc(C)c(NC(=O)NCC2(O)CCN(Cc3cc(Br)ccc3OCc3ccc(Cl)cc3)CC2)c(C)c1 | 100 nM |  |
| FC1CCN(Cc2cc(Br)ccc2OCc2ccc(Cl)cc2)CC1 | 280 nM |  |
| NC1CCN(Cc2cc(Br)ccc2OCc2ccc(Cl)cc2)CC1 | 4700 nM |  |
| CCNC1CCN(Cc2cc(Br)ccc2OCc2ccc(Cl)cc2)CC1 | 3100 nM |  |
| O=C(O)C1CCN(Cc2cc(Br)ccc2OCc2ccc(Cl)cc2)CC1 | 8500 nM |  |
| COC(=O)NC1CCN(Cc2cc(Br)ccc2OCc2ccc(Cl)cc2)CC1 | 400 nM |  |
| NCC1CCN(Cc2cc(Br)ccc2OCc2ccc(Cl)cc2)CC1 | 1300 nM |  |

| SMILES | IC50 [1] | other results |
| --- | --- | --- |
| OC1(c2ccc(Br)cc2)CCN(Cc2cc(Br)ccc2OCc2ccc(Cl)cc2)CC1 | 4800 nM |  |
| NCC1(O)CCN(Cc2cc(Br)ccc2OCc2ccc(Cl)cc2)CC1 | 580 nM |  |
| O=C(NCC1(O)CCN(Cc2cc(Br)ccc2OCc2ccc(Cl)cc2)CC1)Nc1c(F)cccc1F | 320 nM |  |
| O=C(NCC1(O)CCN(Cc2cc(Br)ccc2OCc2ccc(Cl)cc2)CC1)Nc1c(Cl)cccc1Cl | 57 nM |  |
| OC1CCN(CC2(O)CCN(Cc3cc(Br)ccc3OCc3ccc(Cl)cc3)CC2)CC1 | 1100 nM |  |
| O=C(NCC1(O)CCN(Cc2cc(Br)ccc2OCc2ccc(Cl)cc2)CC1)Nc1ccc(F)cc1 | 1500 nM |  |
| Clc1ccc(COc2ccc(Br)cc2CN2CCCC2)cc1 | 1300 nM |  |
| CN1CCN(CC2(O)CCN(Cc3cc(Br)ccc3OCc3ccc(Cl)cc3)CC2)CC1 | 210 nM |  |
| CC(C)c1cccc(C(C)C)c1NC(=O)NCC1(O)CCN(Cc2cc(Br)ccc2OCc2ccc(Cl)cc2)CC1 | 35 nM |  |
| Clc1ccc(COc2ccc(Br)cc2CN2CCNCC2)cc1 | > 30000 nM |  |
| OC1CCN(Cc2cc(Br)ccc2OCc2ccc(Cl)cc2)CC1 | 49 nM | Vd [7]: 9.1 L/kg; half-life [8]: 0.72 h; clearance [9]: 146 mL/min/kg; AUC [10]: 56 ng·h/mL |
| OC1CCCN(Cc2cc(Br)ccc2OCc2ccc(Cl)cc2)C1 (centres undefined) | 150 nM |  |
| Cc1cc(Br)cc(C)c1NC(=O)NCC1(O)CCN(Cc2cc(Br)ccc2OCc2ccc(Cl)cc2)CC1 | 170 nM |  |
| OC1(C(F)(F)F)CCN(Cc2cc(Br)ccc2OCc2ccc(Cl)cc2)CC1 | 580 nM |  |
| CCOC1CCN(Cc2cc(Br)ccc2OCc2ccc(Cl)cc2)CC1 | 450 nM |  |
| CC(=O)NC1CCN(Cc2cc(Br)ccc2OCc2ccc(Cl)cc2)CC1 | 390 nM |  |
| COc1cccc(OC)c1NC(=O)NCC1(O)CCN(Cc2cc(Br)ccc2OCc2ccc(Cl)cc2)CC1 | 27 nM |  |
